Source: PubChem (several laboratories)
Hits are enriched below; roughly 4.9% of the tested compounds scored in any of these assays.
APP 5'UTR act – activates APP 5'UTR luciferase reporter. SH-SY5Y APP 5'UTR luciferase reporter, luminescence; zero percent = DMSO vehicle wells. activation, % at 2 µM. actives 1% (n = 190,000);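 active = activation above a set limit, based on mean plus 3 SD of controls, cut at about 140% in these data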
STAT3 inh – STAT3 signaling inhibition. AID 862. U3A cells, IL-6 STAT3-luciferase reporter, luminescence; host cell line lacks STAT1. actives 0.89% (n = 190,000). inhibition, % at 5.5 µM;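 active = inhibition above the mean inhibition across all screened compounds plus 3 SD, cut at about 44% in these data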
STAT1 activator – increases IFN-gamma driven STAT1 reporter signal; NIH 3T3 STAT1-luciferase reporter, luminescence; 100% = IFN-gamma alone, no compound; activation (% of control), % at 5.5 µM; actives 2.6% (n = 200,000);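 active = activation above the screen-wide mean activation plus 3 SD, cut at about 130% in these data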
STAT1 inh – inhibitors of IFN-gamma induced STAT1 signaling; NIH 3T3 STAT1-luciferase reporter, luminescence; inhibition, % at 5.5 µM; actives 0.35% (n = 200,000); AID 920;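 active = inhibition above a set limit, the mean inhibition across all tested compounds plus 3 SD, cut at about 34% in these data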
NF-kB expr up – raises NF-kB expression in human neuronal cells | NF-kB reporter expression; hits give high values | fold change at 12.5 µM | actives 1.6% (n = 190,000) | AID 1239; in the data active = fold change above about 3.3
STAT3 activator – increases IL-6 driven STAT3 reporter signal; actives 0.91% (n = 190,000); activation (% of control), % at 5.6 µM; U3A cells, IL-6 STAT3-luciferase reporter, luminescence; 100% = signal with IL-6 EC80 alone; AID 871;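 active = activation above the screen-wide mean of compound activation plus 3 SD, cut at about 130% in these data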
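system = STAT3-luciferase reporter U3A cells | reagent = IL-6 stimulus at 33 ng/mL final | timing = 1 h compound pre-exposure, 6 h IL-6 stimulation, 37 °C | measured by = luminescence | evaluation = % activation versus median of IL-6-stimulated wells | control set = IL-6-only wells as 100% reference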
Large screens that a line does not name were inactive.

CC1=NNC(=O)/C1=C\c1cn(-c2ccccc2)nc1-c1ccc(Cl)cc1	STAT3 inh 61
CCOc1ccccc1OCCn1ncc2ccc(OC)c(OC)c2c1=O	none
Cc1ccc(NC(=O)c2ccc(CSc3nnc(C)s3)cc2)cc1	NF-kB expr up 3.9
C/C(CCc1ccc2c(c1)OCO2)=N\N=C1\NC(=O)CC(C(=O)Nc2ccccc2F)S1 (configuration not stated)	none
CC(C)Cc1cc(C(=O)Nc2ccc3c(c2)OCO3)no1	STAT1 activator 132
CCC1=Nc2cc(C(=O)NCCCOC)ccc2Sc2ccccc21	none
O=C(c1cc(-c2ccc(Cl)c(Cl)c2)on1)N1CCCC1	none
CCCNC(=S)N1CCN(CC)CC1	none (no result: APP 5'UTR act)
COc1cccc(CC2(CO)CCCN(Cc3ccc(CN4CCCCC4)s3)C2)c1 (configuration not stated)	none
CCNc1sc(C(=O)c2cccs2)c(N)c1-c1nc2ccccc2s1	none
Cc1[nH]n(-c2ccc([N+](=O)[O-])cc2)c(=O)c1C=NCC1CCCO1 (configuration not stated)	STAT1 activator 135
Cc1ccc(NC(=O)C2CCN(c3cnccn3)CC2)cc1C	none
O=C(c1ccc(Br)cc1)c1cc([N+](=O)[O-])ccc1N1CCCCC1	NF-kB expr up 5
O=C(CCNc1ccccc1)c1ccc2c(c1)OCO2	STAT1 activator 148
O=C(C1CC1)N1CCN(c2nc3ccccc3s2)CC1	STAT1 activator 131
Cc1nc(NC(=O)COC(=O)CCc2nc3ccccc3s2)c(Cl)cc1Cl	none
O=C(c1ccc(N2CCOCC2)cc1)c1cccs1	STAT1 activator 140.9, NF-kB expr up 5.08
COC(=O)CC1C(=O)NCCN1C(=O)CSc1nc2cc(Cl)ccc2o1 (configuration not stated)	none
Cc1ccc(S(=O)(=O)Nc2ccc3c4c(cccc24)CC3)c(C)c1	none (no result: NF-kB expr up)
CC1CC1c1ccc(/C=C(\C#N)C(=O)Nc2ccc(Cl)cc2)o1 (configuration not stated)	STAT1 activator 141
CC(C)c1nnc(NC(=O)c2ccc(N3C(=O)CCC3=O)cc2)s1	STAT1 activator 136
Cc1ccc(-c2cc(=O)c3cc(Cl)ccc3[nH]2)cc1	APP 5'UTR act 138, STAT1 activator 143 (no result: STAT3 inh, STAT3 activator)
O=C(Nc1cc2ccccc2oc1=O)c1ccccc1	STAT3 inh 96, STAT1 inh 76
CCOC(=O)C1=C(CSc2nc(-c3ccccc3)ccc2C#N)OC(N)=C(C#N)C1c1ccccc1 (configuration not stated)	none
CCOc1cc(/C=N/Nc2cccc(C(=O)O)c2)ccc1OC(=O)c1ccccc1	STAT3 inh 55, STAT1 inh 77, NF-kB expr up 12
Cc1c(C(=O)OC2CCC(C)CC2)[nH]c2c1C(=O)CCC2 (configuration not stated)	APP 5'UTR act 148, STAT1 activator 146, NF-kB expr up 4.9
Cc1ccc(CNC(=O)CSc2ccsc2[N+](=O)[O-])cc1	STAT1 activator 134
Cc1ccc(NC(=O)c2cnccn2)cc1	STAT1 activator 133.8
O=C(NC1CC1)C1=C[C@@H](C2CCCCC2)C[C@@H](OCc2ccc(CO)cc2)O1	none (no result: STAT3 inh, STAT3 activator)
CCCCOc1ncnc2c1[nH]c1ccc(OCC)cc12	none
CCOC(=O)c1c(C)[nH]c2cc(Br)c(O)cc12	NF-kB expr up 3.38
O=C(O)c1ccc2oc(SCC(=O)N3CCCCC3)nc2c1	STAT1 activator 136.7
CC(C)C(=O)NCCSc1c[nH]c2ccccc12	none
O=C(CSCc1ccc(Cl)cc1)Nc1ccc(S(=O)(=O)N2CCOCC2)cc1	none
COc1ccc(NC(=O)Nc2nc3c(s2)CCCC3)cc1	APP 5'UTR act 149.9, STAT1 activator 147.7, NF-kB expr up 4.91
O=C(Nc1cccnc1)c1cc(-c2ccc3c(c2)OCO3)on1	STAT1 activator 134, NF-kB expr up 5.5
NNC(=O)c1ccc(COc2ccccc2)cc1	none
COC(=O)c1ccc(CO/N=C/c2ccc(OC)cc2)o1	NF-kB expr up 4.61
OC1CCCCC1Sc1nc2ccccc2s1 (configuration not stated)	STAT1 activator 130
O=c1[nH]ncc(N/N=C\c2ccc(O)cc2O)c1Cl	none
CC(=O)Nc1cccc(NC=C(C#N)C#N)c1	none
O=C1C2C3C=CC(CC3)C2C(=O)N1/N=C/c1c[nH]c2ccccc12 (configuration not stated)	STAT1 activator 136.6
CN(C(=O)c1ccc2c(Cl)c3c(nc2c1)CCC3)c1ccccc1	none
Cc1cc(N/N=C/c2c(O)ccc3ccccc23)nc(-c2ccccc2O)n1	none
O=C(c1ccco1)N1CCN(c2c([N+](=O)[O-])nn(-c3cccc(Cl)c3)[n+]2[O-])CC1	none
CCOC(=O)C[N+]1(C)CCN(C(C)=O)CC1	none
Cc1ccc(-c2c3c(nc4sc(C(N)=O)c(N)c24)CCC3)cc1	none
OCCC1CN(Cc2ccc3c(c2)CCO3)CCN1Cc1ccc(F)cc1 (configuration not stated)	none
COc1cccc(C(=O)/C=C/Nc2ccc(S(=O)(=O)Nc3nc(C)cc(C)n3)cc2)c1	none
COc1cccc(-c2noc(-c3ccc(Cl)nc3)n2)c1	STAT1 activator 151, NF-kB expr up 4.9, STAT3 activator 144
COc1ccc(-c2[nH]ncc2N=Nc2cc(C)cc(C)c2)cc1	none
CC(C)c1cc(C(=O)NCCc2ccccc2)no1	STAT1 activator 132.6
COc1ccc(OC)c(NC(=O)C(=O)NCCC2=CCCCC2)c1	none
O=C(Nc1nc2ccc(Cl)cc2s1)c1ccco1	NF-kB expr up 7.3
Cc1cccc(Nc2nn3c(=O)c4ccccc4nc3s2)c1	STAT1 activator 132
O=C(Nc1ccc(SC(F)F)cc1)C1=COCCO1	APP 5'UTR act 201, STAT1 activator 133, NF-kB expr up 5.2
Cc1ccc(OCC(=O)c2cc(C)n(Cc3cccs3)c2C)c([N+](=O)[O-])n1	STAT3 inh 51.7, STAT1 inh 42.6
COc1ccccc1C1=NC(c2ccc(C)cc2)N=C1C (configuration not stated)	STAT1 activator 135.3
C/C(CC(=O)Nc1ccc(N(C)C)cc1)=N\NC(=O)c1ccccn1	STAT1 activator 139.6
COCCCNC(=S)NNC(=O)c1ccc(S(=O)(=O)N2CCC(C)CC2)cc1	none
COc1cccc(/C=C/C(=O)NCc2cn3cc(Cl)ccc3n2)c1OC	none
COCCNC(=S)N/N=C(\C)c1ccccc1O	NF-kB expr up 15.2
Cc1cccc(OCC(=O)Nc2cccc(-c3nnc(-c4ccccc4)o3)c2)c1C	STAT1 activator 129.6
Nc1cccc(C(=O)OCC(=O)Nc2cccc3c2C(=O)c2ccccc2C3=O)c1	none
Cc1cccn2cc(-c3c[nH]c4ccccc34)nc12	STAT1 activator 134.0, STAT3 activator 139.8
Nc1c(C(=O)Nc2ccc(F)cc2)sc(=S)n1-c1ccccc1F	STAT1 activator 131
CCN(CC)CCCNC(=O)c1cc(-c2ccc(Cl)cc2)on1	none
Cc1ccc(Cn2ccnc2C(=O)Nc2ccccc2)cc1	STAT1 activator 142
COc1ccc2oc(=O)c(-c3nc(C)cs3)cc2c1	APP 5'UTR act 199, STAT1 activator 135
Cc1nn(-c2ccc(F)cc2)c(Cl)c1/C=N/NC(=O)c1cccs1	STAT1 activator 141.9
